We go through 36 molecules from PubChem BioAssay AID2292 (The Scripps Research Institute Molecular Screening Center, 2010).

The list shows a part of the results. Unmarked numbers belong to inactive results. Activity calls are given as the source filed them.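 Rule for the calls: active = mean inhibition across replicates above a set limit taken from the earlier primary screen (cut at about 28% in these data); inactive = the rest.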

The assay deals with Epstein-Barr virus nuclear antigen 1 (EBNA-1) DNA-binding domain, Human herpesvirus 4. As to the kind of experiment: EBNA-1 DNA-binding inhibitors, retest, confirmation, biochemical, fluorescence polarization, triplicate (AID 2292).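 Note: plate controls were EBNA-1 protein with DMSO for no effect and wells lacking EBNA-1 for full effect.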 The note with it: Recombinant EBNA-1 DBD, Cy5-DNA fluorescence polarization; at 14.8 µM; hits give high values. The procedure, abridged:
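Timing: 30 min protein-DNA premix, then 1 h compound exposure, RT; material: E. coli-made EBNA-1 DBD, residues 448-610; replicates: each compound tested in triplicate; measured by: FP at Ex 620 nm / Em 688 nm; benchmarks: high control without EBNA-1, low control with EBNA-1 only; reagent: 10 nM Cy5 DNA hairpin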
For orientation: Polarisation of emitted light reports the rotation of a fluorescent probe.
Usually inhibition stands for the change of the read-out against control, counted positive when it falls. As to `Cc1ccc(-c2nn(-c3ccccc3)cc2/C=C2\SC(=S)N(CCCCCC(=O)O)C2=O)o1`, the inhibition was 16.8%.
The value for `CCOc1cccc(NC(=O)Cn2nc(-c3ccc4c(c3)OCCO4)ccc2=O)c1` was 64.7% (active); that for `COc1ccc(CNc2nc3c(c(=O)[nH]c(=O)n3C)n2Cc2ccccc2)cc1` was 7.27%; that for `COc1ccc(CCNC(=S)N2CCN(S(=O)(=O)c3ccc(F)cc3)CC2)cc1` was 3.15%.
Turning to `COc1ccc(C(=O)Nc2cccc(NC(=O)c3ccc(OC)cc3OC)n2)c(OC)c1`, the inhibition is 31.9% (active).
With `O=C(CCCn1c(SCC(=O)c2ccc(F)cc2)nc2ccccc2c1=O)NCc1ccco1`, the inhibition is 16.5%.
On to `C/C(=N\N=C(N)N)c1ccc(Cl)cc1`, for which the inhibition is 2.77%.
The value for `Nc1nnc(SCC(=O)Nc2ccc3nc(SCC(=O)Nc4ccccc4)sc3c2)s1` was 24.9%.
For `O=C(Nc1cccc(NC(=O)c2ccc(Br)cc2)c1)c1ccccc1`, the inhibition was 20.8%.
The value for `N#Cc1nc(N)nc(N(c2ccccc2)c2ccccc2)n1` was -5.35%; that for `Nc1ccc(S(=O)(=O)Nc2nccc(/C=C/c3ccc(Br)s3)n2)cc1` was 8.99%.
The value for `Cc1ccc(O)c(/C=N/NC(=O)COc2ccc3c(C)cc(=O)oc3c2)c1` was -12.4%; that for `COc1ccc(NC(=O)NCc2ccc3c(c2)OCO3)c(OC)c1` was 57% (active).
In the case of `CC(=O)Nc1ccc(S(=O)(=O)NCC(=O)OCc2cc(=O)oc3ccc4ccccc4c23)cc1` it was 5.47%; in that of `COC(=O)C1=CN(Cc2ccc(OC)cc2)C=C(C(=O)OC)C1c1ccc(O)c(OC)c1`, 37.1% (active).
Take `CCOc1ccc(C(=O)NC(=S)Nc2ccc(NC(=O)C(C)C)cc2)cc1[N+](=O)[O-]`: the inhibition is 55.5% (active).
In the case of `CCOc1ccc(NC(=O)c2ccc(NC(=O)COC(=O)c3ccc(NC(=O)CC#N)cc3)cc2)cc1` it was 3.81%.
`CC(=O)c1c(C)[nH]c(C(=O)OCC(=O)Nc2sc3c(c2C#N)CCCC3)c1C`: the inhibition is 25.9%.
In the case of `CCOc1cccc(SCc2noc(C(=O)NC(C)C)c2C(=O)O)c1` it was -11.1%; in that of `CCC(=O)Nc1ccc(C(=O)Nc2ccc3c(c2)C(=O)N(CC2CCCO2)C3=O)cc1` (stereo unspecified), 58.2% (active); in that of `COc1ccc(-c2ccc(Nc3ccc(S(=O)(=O)N4CCCC4)cc3)nn2)cc1OC`, -1.8%.
The value for `Cc1cccc(NC(=O)Cn2c(=O)n(Cc3ccccc3)c(=O)c3c(C)c(C)sc32)c1` was 5.76%; that for `CCOc1[nH]n(-c2ccc(Cl)cc2)c(=O)c1C=Nc1ccc(O)cc1` was -11.1%.
For the molecule `CCOc1ccc(OCC)c(NC(=O)C(NS(=O)(=O)c2ccc3c(c2)oc(=O)n3C)C(C)C)c1` (stereo unspecified), the inhibition is 62.8% (active).
Consider `Cc1ccc(C(=O)NNC(=O)c2cc3cc4ccccc4nc3s2)cc1`, for which the inhibition was 29.3% (active).
The value for `COc1ccc(-c2nonc2NC(=O)c2oc3ccc(F)cc3c2C)cc1OC` was 58.1% (active); that for `N#Cc1ccc(N2Cc3ccccc3/C2=N/C(=O)Nc2ccc(Cl)cc2)cc1` was 67.7% (active); that for `Cc1[nH]n(C(N)=S)c(=O)c1N=Nc1ccc(Cl)cc1Cl` was -9.96%.
The value for `COc1ccc(C)cc1NC(=O)NCc1ccccn1` was -7.1%.
In the case of `COC(=O)CSc1nc(C)c2ccc(OC)cc2n1` it was -0.23%; in that of `CCOC(=O)c1ccc(NC(=O)C2CC(=O)Nc3nc4ccccc4n32)cc1` (stereo unspecified), 61% (active); in that of `O=C(Nc1ccc2ccccc2c1)Nc1ccc2snnc2c1`, 142% (active).
With `CCc1nccn1S(=O)(=O)c1cccc([N+](=O)[O-])c1`, the inhibition is 1.11%.
With `O=C(COc1ccc(/C=N/NC(=O)c2ccc(O)cc2)cc1)Nc1ccc([N+](=O)[O-])cc1`, the inhibition was 51.1% (active).
In the case of `Cc1cccc(N(CC(=O)Nc2ccc(-c3nc4ccc(C)cc4s3)cc2)S(C)(=O)=O)c1` it was 12.2%.
Consider `COc1ccc(C(=O)CSc2nnc(NC(=O)C3CC(=O)N(c4cccc(OC)c4)C3)s2)cc1` (stereo unspecified), for which the inhibition was 52.3% (active).
